{"source": "paper PMC7368294", "about": "(Proceedings of the National Academy of Sciences of the …, 2020)", "key": {"[1]": {"target": "T1, Dα1/Dβ1 nAChR (Drosophila melanogaster, UniProt P04755+P09478)", "T1 sequence (P09478 22-567)": "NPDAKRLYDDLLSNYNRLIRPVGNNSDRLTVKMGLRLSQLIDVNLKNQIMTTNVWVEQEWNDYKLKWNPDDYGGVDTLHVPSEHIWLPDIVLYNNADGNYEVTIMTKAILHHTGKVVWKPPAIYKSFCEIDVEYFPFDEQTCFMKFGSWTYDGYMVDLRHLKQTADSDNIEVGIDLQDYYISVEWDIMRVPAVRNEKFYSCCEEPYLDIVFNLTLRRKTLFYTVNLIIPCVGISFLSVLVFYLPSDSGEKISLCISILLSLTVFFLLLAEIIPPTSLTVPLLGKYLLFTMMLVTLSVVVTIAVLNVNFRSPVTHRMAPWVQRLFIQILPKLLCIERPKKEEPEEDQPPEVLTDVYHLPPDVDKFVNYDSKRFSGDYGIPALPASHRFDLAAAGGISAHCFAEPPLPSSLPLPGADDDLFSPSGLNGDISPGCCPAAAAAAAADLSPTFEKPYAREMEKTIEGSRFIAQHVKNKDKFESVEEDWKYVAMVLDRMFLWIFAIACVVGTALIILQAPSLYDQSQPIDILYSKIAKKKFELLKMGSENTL", "T1 sequence (P04755 25-521)": "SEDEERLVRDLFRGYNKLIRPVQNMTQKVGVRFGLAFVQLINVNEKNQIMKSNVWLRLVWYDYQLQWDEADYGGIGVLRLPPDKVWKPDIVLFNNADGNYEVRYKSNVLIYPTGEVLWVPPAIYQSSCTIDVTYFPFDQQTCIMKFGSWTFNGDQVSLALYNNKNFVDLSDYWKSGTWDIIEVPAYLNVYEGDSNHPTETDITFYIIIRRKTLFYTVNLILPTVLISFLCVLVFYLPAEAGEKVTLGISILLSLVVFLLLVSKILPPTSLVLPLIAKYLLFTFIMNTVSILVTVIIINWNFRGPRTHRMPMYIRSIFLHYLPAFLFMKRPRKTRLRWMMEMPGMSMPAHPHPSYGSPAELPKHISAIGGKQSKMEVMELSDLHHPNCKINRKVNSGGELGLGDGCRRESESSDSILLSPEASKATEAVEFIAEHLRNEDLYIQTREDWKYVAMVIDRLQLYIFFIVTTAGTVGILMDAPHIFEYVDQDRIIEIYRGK", "test": "two-electrode voltage clamp of Xenopus oocytes, agonist concentration-response", "assay_type": "cell-based", "summary_of_the_method": "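Oocytes were collagenase-defolliculated, injected with subunit and cofactor cRNAs (100 ng⋅μL−1 each) and kept 3–7 d at 16 °C. Cells were clamped at −100 mV and perfused with saline containing 0.5 μM atropine. Agonists were applied 5 s at 3-min intervals after stable 100 μM ACh responses. Peak currents were normalized to 100 μM ACh and Hill-fitted. n = 5, ≥2 frogs; DMSO <0.1%.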"}, "[2]": {"target": "T2, Dα1/Dα2/Dβ1 nAChR (Drosophila melanogaster, UniProt P04755+P09478+P17644)", "T2 sequence (P09478 22-567)": "T1 sequence (P09478 22-567)", "T2 sequence (P17644 22-576)": "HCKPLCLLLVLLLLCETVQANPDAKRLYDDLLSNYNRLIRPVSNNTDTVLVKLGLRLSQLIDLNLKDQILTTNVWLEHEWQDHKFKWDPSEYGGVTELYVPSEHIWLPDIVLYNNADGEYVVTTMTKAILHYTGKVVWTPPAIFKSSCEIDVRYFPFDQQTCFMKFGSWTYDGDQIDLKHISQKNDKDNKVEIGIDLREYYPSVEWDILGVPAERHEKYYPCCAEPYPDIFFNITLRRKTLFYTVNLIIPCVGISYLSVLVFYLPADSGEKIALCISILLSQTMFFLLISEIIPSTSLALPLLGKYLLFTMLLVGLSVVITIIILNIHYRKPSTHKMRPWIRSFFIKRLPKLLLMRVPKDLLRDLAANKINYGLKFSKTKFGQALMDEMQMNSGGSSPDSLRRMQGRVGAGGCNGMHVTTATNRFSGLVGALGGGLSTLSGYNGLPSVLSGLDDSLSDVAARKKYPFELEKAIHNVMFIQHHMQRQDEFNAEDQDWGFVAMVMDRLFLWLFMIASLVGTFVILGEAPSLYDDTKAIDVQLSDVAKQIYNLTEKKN", "T2 sequence (P04755 25-521)": "T1 sequence (P04755 25-521)", "test": "cell-based", "parameters": "species or system Xenopus laevis oocytes"}, "[3]": {"target": "Btα1/Btα2/Btα8/Btβ1 nAChR (Bombus terrestris, UniProt A0A9B0BGM1+A0A9B0F4H3+A0A9B2JDZ7+A0A9B2JMX7)", "sequence (A0A9B0F4H3 44-615)": "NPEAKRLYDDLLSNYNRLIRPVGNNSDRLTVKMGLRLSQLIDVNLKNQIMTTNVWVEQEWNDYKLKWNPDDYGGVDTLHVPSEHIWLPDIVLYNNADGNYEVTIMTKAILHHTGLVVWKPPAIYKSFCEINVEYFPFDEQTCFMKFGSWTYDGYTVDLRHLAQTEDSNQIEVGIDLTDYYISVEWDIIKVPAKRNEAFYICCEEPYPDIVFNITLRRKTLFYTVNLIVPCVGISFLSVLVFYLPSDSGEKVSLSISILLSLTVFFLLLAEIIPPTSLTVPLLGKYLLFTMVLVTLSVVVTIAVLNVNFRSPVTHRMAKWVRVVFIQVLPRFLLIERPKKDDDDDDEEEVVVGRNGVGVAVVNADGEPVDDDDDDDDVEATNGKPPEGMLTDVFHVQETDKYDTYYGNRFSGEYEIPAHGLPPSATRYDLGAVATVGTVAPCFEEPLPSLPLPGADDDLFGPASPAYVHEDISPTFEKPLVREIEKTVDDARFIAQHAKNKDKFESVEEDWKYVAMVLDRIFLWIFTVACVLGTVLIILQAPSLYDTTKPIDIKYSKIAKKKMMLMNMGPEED", "sequence (A0A9B2JMX7 18-544)": "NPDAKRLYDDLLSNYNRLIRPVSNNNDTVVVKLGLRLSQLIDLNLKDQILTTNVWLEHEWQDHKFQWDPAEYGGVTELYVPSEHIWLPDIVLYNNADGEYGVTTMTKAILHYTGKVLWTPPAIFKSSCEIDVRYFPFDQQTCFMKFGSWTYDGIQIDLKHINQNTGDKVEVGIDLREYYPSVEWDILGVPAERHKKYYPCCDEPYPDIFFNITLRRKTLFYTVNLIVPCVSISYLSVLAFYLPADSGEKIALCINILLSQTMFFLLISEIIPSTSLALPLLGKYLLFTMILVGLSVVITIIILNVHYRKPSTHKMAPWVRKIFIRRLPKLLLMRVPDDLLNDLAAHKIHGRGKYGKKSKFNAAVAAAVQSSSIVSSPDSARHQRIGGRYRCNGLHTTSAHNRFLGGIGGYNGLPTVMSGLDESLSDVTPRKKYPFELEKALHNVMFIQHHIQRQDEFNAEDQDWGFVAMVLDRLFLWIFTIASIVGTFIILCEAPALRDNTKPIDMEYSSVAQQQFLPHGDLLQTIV", "sequence (A0A9B2JDZ7 22-535)": "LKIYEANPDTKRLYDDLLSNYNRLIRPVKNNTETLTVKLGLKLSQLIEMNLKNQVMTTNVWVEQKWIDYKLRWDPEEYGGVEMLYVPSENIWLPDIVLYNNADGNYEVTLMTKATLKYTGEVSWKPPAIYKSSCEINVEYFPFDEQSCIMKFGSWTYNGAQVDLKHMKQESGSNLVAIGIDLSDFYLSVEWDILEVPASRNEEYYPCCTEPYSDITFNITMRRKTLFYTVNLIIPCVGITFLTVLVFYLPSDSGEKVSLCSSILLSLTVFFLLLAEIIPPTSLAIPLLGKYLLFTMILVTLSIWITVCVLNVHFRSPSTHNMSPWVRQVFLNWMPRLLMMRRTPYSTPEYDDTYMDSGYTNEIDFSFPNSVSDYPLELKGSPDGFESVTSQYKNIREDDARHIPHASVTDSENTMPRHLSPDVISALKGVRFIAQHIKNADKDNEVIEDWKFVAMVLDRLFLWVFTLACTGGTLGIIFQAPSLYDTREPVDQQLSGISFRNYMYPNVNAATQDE", "sequence (A0A9B0BGM1 19-519)": "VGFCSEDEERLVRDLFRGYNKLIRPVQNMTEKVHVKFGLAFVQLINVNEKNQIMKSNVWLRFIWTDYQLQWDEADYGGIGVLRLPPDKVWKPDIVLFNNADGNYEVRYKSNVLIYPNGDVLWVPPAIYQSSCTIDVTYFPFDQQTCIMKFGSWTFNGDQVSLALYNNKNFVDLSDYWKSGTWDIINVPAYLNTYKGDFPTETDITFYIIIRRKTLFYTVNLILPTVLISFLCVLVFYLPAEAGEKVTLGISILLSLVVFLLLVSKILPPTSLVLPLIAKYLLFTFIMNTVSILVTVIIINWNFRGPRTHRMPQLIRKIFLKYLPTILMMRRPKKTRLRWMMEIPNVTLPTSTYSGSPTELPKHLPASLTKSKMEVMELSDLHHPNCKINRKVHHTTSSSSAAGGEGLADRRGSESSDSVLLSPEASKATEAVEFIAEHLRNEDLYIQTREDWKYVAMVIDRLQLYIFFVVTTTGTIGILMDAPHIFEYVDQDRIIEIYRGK", "test": "cell-based", "parameters": "species or system Xenopus laevis oocytes", "conditions": "Oocyte"}, "[4]": {"target": "T3, Dα1/Dα2/Dβ1/Dβ2 nAChR (Drosophila melanogaster, UniProt P04755+P09478+P17644+P25162)", "test": "cell-based", "parameters": "species or system Xenopus laevis oocytes", "conditions": "Oocyte"}, "[5]": {"target": "T4, Dα1/Dβ1/Dβ2 nAChR (Drosophila melanogaster, UniProt P04755+P09478+P25162)", "T4 sequence (P09478 22-567)": "T1 sequence (P09478 22-567)", "T4 sequence (P04755 25-521)": "T1 sequence (P04755 25-521)", "T4 sequence (P25162 19-519)": "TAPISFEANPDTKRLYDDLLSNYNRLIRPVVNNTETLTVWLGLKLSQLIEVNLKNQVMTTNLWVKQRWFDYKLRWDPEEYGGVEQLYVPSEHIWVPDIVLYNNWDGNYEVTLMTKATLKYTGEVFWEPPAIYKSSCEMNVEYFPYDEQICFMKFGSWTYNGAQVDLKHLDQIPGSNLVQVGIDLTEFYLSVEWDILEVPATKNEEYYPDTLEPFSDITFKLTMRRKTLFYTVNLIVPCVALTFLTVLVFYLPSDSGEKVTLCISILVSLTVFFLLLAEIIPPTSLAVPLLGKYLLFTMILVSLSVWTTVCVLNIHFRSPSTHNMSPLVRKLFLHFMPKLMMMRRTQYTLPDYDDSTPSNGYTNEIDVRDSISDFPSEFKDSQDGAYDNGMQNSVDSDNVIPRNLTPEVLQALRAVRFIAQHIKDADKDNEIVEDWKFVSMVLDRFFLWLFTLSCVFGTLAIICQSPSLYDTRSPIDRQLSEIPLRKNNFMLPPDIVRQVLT", "test": "cell-based", "parameters": "species or system Xenopus laevis oocytes", "conditions": "Oocyte"}, "[6]": {"target": "T3, Dα1/Dα2/Dβ1/Dβ2 nAChR", "test": "two-electrode voltage clamp of Xenopus oocytes, agonist concentration-response", "assay_type": "cell-based"}, "[7]": {"target": "T4, Dα1/Dβ1/Dβ2 nAChR", "test": "two-electrode voltage clamp of Xenopus oocytes, agonist concentration-response", "assay_type": "cell-based"}, "[8]": {"target": "T2, Dα1/Dα2/Dβ1 nAChR", "test": "two-electrode voltage clamp of Xenopus oocytes, agonist concentration-response", "assay_type": "cell-based"}, "[9]": {"conditions": "read-out: Clothianidin / Imax / ND"}}, "note": "Read-outs that look alike come from different tables or passages of the source."}
{"compound": "CN/C(=N\\[N+](=O)[O-])NCc1cnc(Cl)s1", "note": "[clothianidin]", "values": [{"measurement": "EC50", "setting": "[1]", "value": 61.7, "unit": "nM"}, {"measurement": "EC50", "setting": "[2]", "value": 2950, "unit": "nM"}, {"measurement": "Emax", "setting": "[3]; read-out: Clothianidin / Imax", "value": "68 ± 2.9", "unit": "%"}, {"measurement": "Emax", "setting": "[4]; [9]", "value": "82.1 ± 1.7", "unit": "%"}, {"measurement": "Emax", "setting": "[5]; [9]", "value": "41.1 ± 1.1", "unit": "%"}]}
{"compound": "N#C/N=C1\\SCCN1Cc1ccc(Cl)nc1", "note": "[thiacloprid]", "values": [{"measurement": "EC50", "setting": "[1]", "value": 22.9, "unit": "nM"}, {"measurement": "EC50", "setting": "[6]", "value": 70.8, "unit": "nM"}, {"measurement": "EC50", "setting": "[7]", "value": 18.6, "unit": "nM"}, {"measurement": "Emax", "setting": "[3]; read-out: Thiacloprid / Imax", "value": "9.2 ± 1.1", "unit": "%"}, {"measurement": "EC50", "setting": "[8]", "value": 234, "unit": "nM"}, {"measurement": "Emax", "setting": "[4]; read-out: Thiacloprid / Imax", "value": "45.4 ± 1.9", "unit": "%"}, {"measurement": "Emax", "setting": "[5]; read-out: Thiacloprid / Imax", "value": "5.6 ± 0.5", "unit": "%"}]}
{"compound": "O=[N+]([O-])NC1=NCCN1Cc1ccc(Cl)nc1", "note": "[imidacloprid]", "values": [{"measurement": "EC50", "setting": "[6]", "value": 120, "unit": "nM"}, {"measurement": "EC50", "setting": "[7]", "value": 107, "unit": "nM"}, {"measurement": "Emax", "setting": "[3]; read-out: Imidacloprid / Imax", "value": "8.5 ± 0.7", "unit": "%"}, {"measurement": "EC50", "setting": "[8]", "value": 407, "unit": "nM"}, {"measurement": "Emax", "setting": "[4]; read-out: Imidacloprid / Imax", "value": "59.2 ± 3", "unit": "%"}, {"measurement": "Emax", "setting": "[5]; read-out: Imidacloprid / Imax", "value": "24.4 ± 2.2", "unit": "%"}]}
